Screens (PubChem BioAssay)
T cruzi repl – T. cruzi replication inhibition; T. cruzi beta-gal in NIH3T3, luminescence, 90 h; inhibition, % (no concentration beside the values); hit rate 1.4% among 300,000; AID 1885;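 active = mean inhibition across valid replicates above about 55%, limit read from the data; inconclusive = mean below that limit but half or more replicates reach it; inactive = mean below it, under half of replicates reach it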;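 also: signal also drops with host cell toxicity which is not excluded here; 0% = plate median of DMSO wells and 100% = zero luminescence signal; higher percent means less beta-gal luminescence so fewer parasites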
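Incubation – ≥90 h infection period, 3 h prior cell attachment · System – NIH/3T3 fibroblasts plus reporter T. cruzi · Doses – compound pinned at 50 nL/well, DMSO · Read-out basis – percent inhibition of parasite-derived β-gal signal · Signal – luminescent β-galactosidase signal after 60 min lysis · Also added – 5000 T. cruzi trypomastigotes/well · Medium – Low-serum DMEM with 2% FBS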
Beta apoptosis – blocks beta cell apoptosis | INS-1E cytokine-induced death, ATP luminescence, 48 h; percent of positive-control rescue, neutral wells zero | protection from apoptosis, % (no concentration beside the values) | hit rate 0.8% among 300,000 | AID 435005;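 active = Every replicate reaches about 75%, or at least half do and their mean reaches it too, limit read from the data; inconclusive = At least half of replicates reach the limit but their mean does not; inactive = Under half of replicates reach the limit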;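 also: 0% = cytokine-treated negative control wells and 100% = positive control rescue; higher means more ATP so stronger rescue from cytokine killing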
SKKanGAS inh – SKKanGAS growth inhibition; S. pyogenes SKKanGAS, kanamycin growth, BacTiter-Glo, 6 h; inhibition, % at 7.5 µM; hit rate 1.3% among 300,000;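 active = mean replicate score, as percent of positive control median, at least 50; inconclusive = mean below 50 but one replicate at or above 50; inactive = mean and every replicate below 50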;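 also: strain carries kanamycin resistance gene driven by streptokinase promoter and grows in 40 µg/ml kanamycin; loss of luminescence reflects streptokinase promoter inhibition or plain growth inhibition; 0% = median of DMSO wells and 100% = positive control at its reference dose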
Mdm2 MdmX PPI – inhibitors of human Mdm2/MdmX interaction; AID 485346; SaOS-2 split-luciferase Mdm2/MdmX complementation, luminescence; hit rate 3% among 330,000; inhibition, % at 8 µM; O15151+Q00987;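 active = inhibition of at least 50% at 8 µM in the primary screen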
Target sequence (O15151 whole entry, looked up): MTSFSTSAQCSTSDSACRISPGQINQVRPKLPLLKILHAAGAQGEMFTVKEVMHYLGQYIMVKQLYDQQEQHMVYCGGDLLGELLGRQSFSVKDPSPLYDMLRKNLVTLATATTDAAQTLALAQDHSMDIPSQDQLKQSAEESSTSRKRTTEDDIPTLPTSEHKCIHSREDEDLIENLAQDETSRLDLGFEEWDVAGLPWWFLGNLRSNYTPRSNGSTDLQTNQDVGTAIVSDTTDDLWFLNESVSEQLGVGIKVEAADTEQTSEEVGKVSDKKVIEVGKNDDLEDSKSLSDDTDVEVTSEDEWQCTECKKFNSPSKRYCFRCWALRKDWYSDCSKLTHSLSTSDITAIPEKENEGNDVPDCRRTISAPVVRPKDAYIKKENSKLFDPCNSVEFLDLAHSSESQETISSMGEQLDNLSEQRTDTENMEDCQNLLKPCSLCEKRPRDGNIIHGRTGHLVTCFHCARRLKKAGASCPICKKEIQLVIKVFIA
Target sequence (Q00987 whole entry, looked up): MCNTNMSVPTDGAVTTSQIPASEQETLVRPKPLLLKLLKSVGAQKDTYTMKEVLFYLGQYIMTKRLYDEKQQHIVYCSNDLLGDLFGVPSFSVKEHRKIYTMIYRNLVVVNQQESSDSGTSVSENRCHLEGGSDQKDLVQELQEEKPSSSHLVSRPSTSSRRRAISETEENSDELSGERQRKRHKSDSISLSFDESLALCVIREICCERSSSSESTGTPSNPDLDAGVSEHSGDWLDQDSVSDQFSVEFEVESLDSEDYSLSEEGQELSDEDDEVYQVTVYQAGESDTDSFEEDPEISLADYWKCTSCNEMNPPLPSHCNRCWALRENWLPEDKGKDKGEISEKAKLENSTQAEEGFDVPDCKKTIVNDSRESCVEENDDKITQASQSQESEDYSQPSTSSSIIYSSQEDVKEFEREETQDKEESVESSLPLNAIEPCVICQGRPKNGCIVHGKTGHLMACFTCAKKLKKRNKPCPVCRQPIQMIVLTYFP
CSC inhib – blocks cancer stem cells | cancer stem cell-like cells viability, luminescence | inhibition, % at 7.5 µM | hit rate 1.1% among 300,000 | AID 2717; in the data active = inhibition above about 75%; inconclusive = no clear call, values can overlap the other calls; tested in HMLE shEcad cells
Calb FLC – C. albicans growth modulation with fluconazole; hit rate 0.57% among 300,000; growth inhibition, % (concentration not given with the values); AID 1979; C. albicans CaCi-2 + fluconazole, Alamar Blue growth, 48 h;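 active = growth inhibition above about 58% in most replicates, limit read from the data, passing the limit was not always enough; inconclusive = exactly half the replicates above a set limit; inactive = most replicates below a set limit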;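 also: all wells also contain fluconazole at 8 µg/ml as a sub-toxic cotreatment; 0% = median of DMSO wells and 100% = median of geldanamycin control wells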
Mdm2 MdmX conf – confirmation of human Mdm2/MdmX interaction inhibitors; shares compounds with Mdm2 MdmX PPI; AID 489028; hit rate 55% among 10,000; inhibition, % at 8 µM; Mdm2-MdmX binding, luminescent assay; in the data active = inhibition above about 40%
Full FLuc ctr – counter-screen for Mdm2/MdmX inhibitors: full-length luciferase. inhibition, % at 8 µM. SaOS-2 full-length luciferase counterscreen, luminescence. hit rate 77% among 6,200. shares compounds with Mdm2 MdmX PPI;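 active = mean inhibition at 8 µM reaching about 37%, which flags the compound as non-specific, limit read from the data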;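 also: p53-null SaOS-2 cells with luciferase driven by a doxycycline-inducible promoter; compound on cells about two nights before reading with doxycycline added after day one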
The depositor's hits bear a star; ? = inconclusive; / = not tested or not shown. Only some compounds are listed: those with a hit (about 5.7% of all), similar ones and a draw of the others.

SMILES | T cruzi repl | Beta apoptosis | SKKanGAS inh | Mdm2 MdmX PPI | CSC inhib | Calb FLC | Mdm2 MdmX conf | others
CCOC(=O)N1CCN(S(=O)(=O)c2ccc(C(=O)N(CCCN(C)C)c3nc4ccc(OC)cc4s3)cc2)CC1 | 40 | -9 | 1 | 20 | 3 | 3 | /
COc1ccccc1C(=O)NNC(=O)CCC(=O)NCc1ccccc1 | 3 | -1 | 1 | 8 | -6 | -5 | /
CCCCn1c(-c2ccccc2C)nc2cc3[nH]c(=O)c(C(C)C)nc3cc21 | 30 | 8 | 9 | 21 | 30 | -4 | /
COc1ccccc1C(C[N+](=O)[O-])c1c(N)n(C)c(=O)n(C)c1=O (stereo not given) | -21 | 39 | -5 | 55* | 55 | 39* | 57* | Full FLuc ctr=49*
CCOc1ccccc1N1CCN(C(=O)CCNS(=O)(=O)c2ccccc2F)CC1 | 8 | 3 | -6 | 25 | -15 | -2 | /
CCOc1ccc(-n2ccnc(SCC(=O)Nc3cccc(OC)c3)c2=O)cc1 | -5 | -12 | 11 | -4 | 6 | 23 | /
CCNC(=O)C1CCCN1C(=O)C(CCCN=C(N)N)NC(=O)C(CC(C)C)NC(=O)C(Cc1cn(Cc2ccccc2)cn1)NC(=O)C(Cc1ccc(O)cc1)NC(=O)C(CO)NC(=O)C(Cc1c[nH]c2ccccc12)NC(=O)C(Cc1cnc[nH]1)NC(=O)C1CCC(=O)N1 (stereo not given) | 6 | -8 | -2 | 1 | -7 | / | /
CCOC(=O)c1ccc(NC(=O)Nc2ccon2)cc1 | 30 | 23 | -4 | 53* | 78* | 20 | 43* | Full FLuc ctr=115*
CCCc1nnc(NC(=O)c2cn(CC)c3cc(N4CCN(C)CC4)c(F)cc3c2=O)s1 | 12 | -8 | 5 | 21 | -12 | 29 | /
Fc1cnc(N/N=C/c2ccc(-c3ccc(Br)cc3)o2)nc1N1CCOCC1 | 33 | 30 | 14 | 59* | 28 | 0 | 1
Cc1cc(C(=O)CSc2nnnn2C)c(C)n1CCc1ccc(Cl)cc1 | -10 | -7 | 3 | 55* | -9 | / | 29
CC(C(=O)N1CCc2ccccc21)N1CCN(S(=O)(=O)c2cccs2)CC1 (stereo not given) | / | 1 | / | 4 | / | / | /
O=S(=O)(c1ccccc1)c1nnn2c1nc(NC1CCN(Cc3ccccc3)CC1)c1cc(Cl)ccc12 | 21 | 20 | 12 | 100* | 0 | 49 | 36 | Full FLuc ctr=52*
O=C(N/N=C/C=C/c1ccccc1)c1cccnc1 | -31 | -4 | -14 | 7 | -9 | 23 | /
O=C(NNC(=O)C1CC=CCC1)c1ccccc1O (stereo not given) | -9 | -1 | -1 | -1 | 6 | -8 | /
Cc1nc(SCC(=O)Nc2ccccc2C(F)(F)F)c(C#N)c(C)c1CC(=O)c1ccc(Br)cc1 | 27 | 11 | -12 | 53* | 33 | 12 | 10
CCOc1nc(C)cc(C)c1S(=O)(=O)c1cccc(Cl)c1 | 24 | -1 | 7 | 31 | -6 | 5 | /
Cc1cccc(N2CCN(C(=O)C3CCC(=O)N(C4CC4)C3)CC2)c1C (stereo not given) | -9 | 1 | 1 | 15 | 3 | -8 | /
CN(CC1CCCO1)S(=O)(=O)c1ccc(C(=O)Nc2nc(-c3ccccn3)cs2)cc1 (stereo not given) | / | 104* | / | 89* | 70 | / | 80* | Full FLuc ctr=27
CN(/N=C/c1cccc(Br)c1)C1=NS(=O)(=O)c2ccccc21 | 6 | 1 | 29 | 15 | -8 | 5 | /
CCOc1ccc(NCc2cc3c(C(C)(C)C)nn(-c4ccccc4)c3[nH]c2=O)cc1 | 16 | -16 | -7 | 96* | 21 | -13 | 23 | Full FLuc ctr=91*
CCCNC(=O)CCn1cc(-c2ccc(OC)cc2)nc1-c1ccncc1 | -26 | -1 | -1 | -26 | -4 | -4 | /
CCOC(=O)c1c(NC(=O)c2ccc(S(=O)(=O)N3CCOCC3)cc2)sc2c1CC(C)(C)NC2(C)C | 23 | -1 | 0 | 55* | 12 | -7 | 34
C/C(=N\Nc1cc(-c2ccccc2)nc(-c2ccccc2)n1)c1ccc(O)c(C)c1 | 51 | 17 | 98* | 53* | / | -4 | 6
NNC(=O)c1cc2c(s1)-c1cc(Cl)ccc1SC2 | 5 | 3 | 10 | 32 | 24 | 16 | /
SMILES | T cruzi repl | Beta apoptosis | SKKanGAS inh | Mdm2 MdmX PPI | CSC inhib | Calb FLC | Mdm2 MdmX conf | others
COc1ccccc1-c1cc(C(F)(F)F)nc(S(=O)(=O)CCCC(=O)N2CCOCC2)n1 | -16 | -9 | -2 | 97* | 82* | -3 | 98* | Full FLuc ctr=1
O=C(C[n+]1ccccc1)N/N=C/c1cc(Br)ccc1F | / | -6 | / | -2 | -5 | / | /
O=C(Oc1c(-c2ccccc2)c(=O)n2c3c(cccc13)CC2)c1ccc(Cl)cc1 | 4 | 0 | 17 | 46 | 16 | -2 | /
CC(C)[C@H](NC(=O)c1ccc(C(C)(C)C)cc1)C(=O)N1CCN(Cc2ccc3c(c2)OCO3)CC1 | / | 25 | / | 52* | / | / | 32 | Full FLuc ctr=55*
C=CCN(c1ccccc1)S(=O)(=O)c1cccc(C(=O)NC2CCN(Cc3ccccc3)CC2)c1 | 61* | 12 | -2 | 60* | 3 | -13 | 39
O=C(CCN1C(=O)/C(=C/c2ccc(F)cc2)SC1=S)N[C@@H](CO)Cc1ccccc1 | 3 | -45 | -1 | 82* | 5 | / | 61* | Full FLuc ctr=37*
Cc1ccc2[nH]c(=O)c(-c3noc(CC(C)C)n3)cc2c1 | 11 | 0 | 6 | -5 | -5 | 9 | /
COc1ccccc1/C=C1\SC(=S)N(CCC(=O)NCCc2ccc(O)cc2)C1=O | 17 | / | 23 | 60* | -17 | -2 | 38 | Full FLuc ctr=69*
Cc1ccc(-c2nc(C(=O)NCCCN(C)C)cc3c2[nH]c2ccccc23)cc1 | 43 | 21 | 13 | 66* | 10 | 1 | 27
Cc1cccc(-c2nc(CS(=O)CC(=O)NC3CCCCC3)c(C)o2)c1 (stereo not given) | -18 | -2 | -8 | 6 | -11 | 0 | /
CN1CCC(N(C)S(=O)(=O)c2ccc(NC(=O)COc3cccc(C(F)(F)F)c3)cc2)CC1 | 50 | -5 | -10 | 37 | 5 | 7 | /
O=C1[C@@H]2Cc3c([nH]c4ccccc34)CN2C(=O)CN1CCCCCO | 12 | -2 | -3 | -10 | 12 | -1 | /
COc1cccc(CN(C(=O)COc2ccc(C)cc2)C2CCS(=O)(=O)C2)c1 (stereo not given) | 11 | -4 | -7 | -5 | 5 | -1 | /
CCOC(=O)c1ccc(Nc2nc(N)c3cc(OC)c(OC)cc3n2)cc1 | 50 | 16 | -6 | 85* | 15 | 7 | 83* | Full FLuc ctr=49*
Cc1[nH]c2ccccc2c1/C=C/c1nc2ccccc2c(=O)n1-c1ccc([N+](=O)[O-])cc1 | 38 | 7 | -3 | 64* | 9 | 21 | -16
O=C(NC1CCCC1)c1ccc2c(c1)N(Cc1ccccc1)CCS2 | 7 | 7 | 11 | 4 | 20 | 11 | /
O=C(CCCN1C(=O)/C(=C/c2cccs2)SC1=S)Nc1cccnc1 | 24 | -13 | 0 | 15 | 20 | 8 | /
CCCCOc1ccc(-c2c(C#N)c(N)nc(SCC(N)=O)c2C#N)cc1 | 24 | -1 | 90* | 55* | 34 | 6 | 20
CCS(=O)(=O)c1ncc(Cl)c(C(=O)Nc2ccc(C)cc2)n1 | 79* | -31 | -23 | 87* | 119* | 2 | 78* | Full FLuc ctr=57*
